Assay results: ChEMBL document CHEMBL2346664, “Synthesis, characterization and in vitro anticancer evaluation of novel 1,2,4-triazolin-3-one derivatives” (2013)

Assays:
Type in all cases: functional
[1] = test system: MDA-MB-468; experiment: Growth inhibition of human MDA-MB-468 cells assessed as cell growth at 10 uM after 48 hrs by sulforhodamine B assay; details: MDA-MB-468, 48 h, read-out: Activity
In short: (§1)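 NCI-60 primary single-dose screen at 10^-5 M, 48 h continuous exposure. Adherent cells were fixed with cold TCA (10% final) and suspension cells with 16% final TCA, then stained with 0.4% SRB in 1% acetic acid. Bound dye was solubilized in 10 mM Tris base and read at 515 nm. Output is growth percent relative to untreated controls, and GI% is 100 minus growth percent.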

[2] = test system: T47D; experiment: Growth inhibition of human T47D cells assessed as cell growth at 10 uM after 48 hrs by sulforhodamine B assay; details: read-out: Activity
In short: (§2)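 NCI-60 single-dose screen at 10^-5 M. Cells plated at 5,000–40,000/well by doubling time and grown 24 h at 37 °C, 5% CO2, then drug added from DMSO stock for 48 h continuous exposure. Adherent cells fixed with cold TCA (final 10%), suspension cells with 16% TCA. SRB stain read at 515 nm. Reported as growth percent relative to untreated controls and time-zero plates.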

[3] = Growth inhibition of human Hs 578T cells assessed as cell growth at 10 uM after 48 hrs by sulforhodamine B assay; details: read-out: Activity; in short: as §1
[4] = test system: MDA-MB-231; experiment: Growth inhibition of human MDA-MB-231 cells assessed as cell growth at 10 uM after 48 hrs by sulforhodamine B assay; details: MDA-MB-231, 48 h, read-out: Activity; in short: as §1
[5] = test system: PC-3; experiment: Growth inhibition of human PC3 cells assessed as cell growth at 10 uM after 48 hrs by sulforhodamine B assay; details: PC-3, 48 h, read-out: Activity; in short: as §2
[6] = test system: SN12C; experiment: Growth inhibition of human SN12C cells assessed as cell growth at 10 uM after 48 hrs by sulforhodamine B assay; details: read-out: Activity; in short: as §2
[7] = test system: RXF 393; experiment: Growth inhibition of human RXF393 cells assessed as cell growth at 10 uM after 48 hrs by sulforhodamine B assay; details: RXF 393, 48 h, read-out: Activity; in short: as §2
[8] = test system: CAKI-1; experiment: Growth inhibition of human CAKI-1 cells assessed as cell growth at 10 uM after 48 hrs by sulforhodamine B assay; details: CAKI-1, 48 h, read-out: Activity
In short: (§3)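 NCI-60 primary screen at a single dose of 10^-5 M. Output is mean growth percent of treated cells relative to untreated controls, where values between 0 and 100 indicate growth inhibition and values below 0 indicate cytotoxicity. Cells were plated 24 h before drug, incubated 48 h at 37 °C, 5% CO2, and stained with SRB after TCA fixation. Suspension cells were fixed with 80% TCA (16% final).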

[9] = test system: ACHN; experiment: Growth inhibition of human ACHN cells assessed as cell growth at 10 uM after 48 hrs by sulforhodamine B assay; details: read-out: Activity; in short: as §3
[10] = test system: A498; experiment: Growth inhibition of human A498 cells assessed as cell growth at 10 uM after 48 hrs by sulforhodamine B assay; details: A498, 48 h, read-out: Activity; in short: as §3
[11] = test system: 786-0; experiment: Growth inhibition of human 786-0 cells assessed as cell growth at 10 uM after 48 hrs by sulforhodamine B assay; details: 786-0, 48 h, read-out: Activity; in short: as §3
[12] = test system: SK-OV-3; experiment: Growth inhibition of human SKOV3 cells assessed as cell growth at 10 uM after 48 hrs by sulforhodamine B assay; details: SK-OV-3, 48 h, read-out: Activity; in short: as §2
[13] = test system: OVCAR-8; experiment: Growth inhibition of human OVCAR8 cells assessed as cell growth at 10 uM after 48 hrs by sulforhodamine B assay; details: OVCAR-8, 48 h, read-out: Activity; in short: as §2
[14] = test system: OVCAR-5; experiment: Growth inhibition of human OVCAR5 cells assessed as cell growth at 10 uM after 48 hrs by sulforhodamine B assay; details: OVCAR-5, 48 h, read-out: Activity; in short: as §2
[15] = test system: SK-MEL-28; experiment: Growth inhibition of human SK-MEL-28 cells assessed as cell growth at 10 uM after 48 hrs by sulforhodamine B assay; details: SK-MEL-28, 48 h, read-out: Activity; in short: as §2
[16] = test system: SK-MEL-5; experiment: Growth inhibition of human SK-MEL-5 cells assessed as cell growth at 10 uM after 48 hrs by sulforhodamine B assay; details: SK-MEL-5, 48 h, read-out: Activity; in short: as §2
[17] = test system: SK-MEL-2; experiment: Growth inhibition of human SK-MEL-2 cells assessed as cell growth at 10 uM after 48 hrs by sulforhodamine B assay; details: SK-MEL-2, 48 h, read-out: Activity; in short: as §2
[18] = test system: M14; experiment: Growth inhibition of human M14 cells assessed as cell growth at 10 uM after 48 hrs by sulforhodamine B assay; details: M14, 48 h, read-out: Activity; in short: as §1
[19] = test system: SNB-19; experiment: Growth inhibition of human SNB19 cells assessed as cell growth at 10 uM after 48 hrs by sulforhodamine B assay; details: SNB-19, 48 h, read-out: Activity; in short: as §2
[20] = test system: SF-539; experiment: Growth inhibition of human SF539 cells assessed as cell growth at 10 uM after 48 hrs by sulforhodamine B assay; details: SF-539, 48 h, read-out: Activity; in short: as §2
[21] = Growth inhibition of human HCC2998 cells assessed as cell growth at 10 uM after 48 hrs by sulforhodamine B assay; details: HCC 2998, 48 h, read-out: Activity; in short: as §1
[22] = test system: COLO 205; experiment: Growth inhibition of human COLO205 cells assessed as cell growth at 10 uM after 48 hrs by sulforhodamine B assay; details: COLO 205, 48 h, read-out: Activity; in short: as §1
[23] = test system: HOP-92; experiment: Growth inhibition of human HOP92 cells assessed as cell growth at 10 uM after 48 hrs by sulforhodamine B assay; details: HOP-92, 48 h, read-out: Activity; in short: as §1
[24] = Growth inhibition of human EKVX cells assessed as cell growth at 10 uM after 48 hrs by sulforhodamine B assay; details: read-out: Activity; in short: as §1
[25] = test system: MOLT-4; experiment: Growth inhibition of human MOLT4 cells assessed as cell growth at 10 uM after 48 hrs by sulforhodamine B assay; details: MOLT-4, 48 h, read-out: Activity; in short: as §1
[26] = test system: K562; experiment: Growth inhibition of human K562 cells assessed as cell growth at 10 uM after 48 hrs by sulforhodamine B assay; details: K562, 48 h, read-out: Activity; in short: as §1
[27] = test system: HCT-116; experiment: Growth inhibition of human HCT116 cells after 48 hrs by sulforhodamine B assay; details: HCT-116, 48 h
In short: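 NCI 60-cell-line five-dose screen. Cells were plated at 5,000–40,000/well by doubling time and grown 24 h at 37 °C, 5% CO2. Time-zero plates were TCA-fixed. Drug from DMSO stock was tested at 0.01, 0.1, 1, 10 and 100 µM final for 48 h continuous exposure. Read-out was SRB at 515 nm. GI50 is the concentration giving 50% reduction in net protein increase versus untreated control.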

[28] = test system: SN12C; experiment: Growth inhibition of human SN12C cells assessed as growth inhibition at 10 uM after 48 hrs by sulforhodamine B assay; details: read-out: GI
[29] = test system: NCI-H522; experiment: Growth inhibition of human NCI-H522 cells assessed as cell growth at 10 '-8 M after 48 hrs by sulforhodamine B assay; details: NCI-H522, 48 h, read-out: Activity

Row | Structure (SMILES) | growth at 10 µM [1] [%] | growth at 10 µM [2] [%] | growth at 10 µM [3] [%] | growth at 10 µM [4] [%] | growth at 10 µM [5] [%] | growth at 10 µM [6] [%] | growth at 10 µM [7] [%] | growth at 10 µM [8] [%] | growth at 10 µM [9] [%] | growth at 10 µM [10] [%] | growth at 10 µM [11] [%] | growth at 10 µM [12] [%] | growth at 10 µM [13] [%] | growth at 10 µM [14] [%] | growth at 10 µM [15] [%] | growth at 10 µM [16] [%] | growth at 10 µM [17] [%] | growth at 10 µM [18] [%] | growth at 10 µM [19] [%] | growth at 10 µM [20] [%] | also measured
1 | Cc1nn(-c2ccc(Cl)cc2)c(=O)n1CCN1CCOCC1 | 90.3 | 78.3 | 42.7 | 57.3 | 80.8 | 89.6 | 42.1 | 72.4 | 38.7 | 105 | 59.4 | 42.8 | 116 | 92.4 | 92.9 | 80.3 | 61.1 | 69.8 | 58.7 | 67 | growth at 10 µM [21]: 91.3%; growth at 10 µM [22]: 107%; growth at 10 µM [23]: 30.1%; growth at 10 µM [24]: 75.5%; growth at 10 µM [25]: 90.9%; growth at 10 µM [26]: 70.1%
2 | Cc1cc(=O)oc2cc(OCCn3c(C)nn(-c4ccc(Cl)cc4)c3=O)ccc12 | 16.1 | 47.4 | 34.8 | 47.5 | 48.5 | 51.8 | 37.4 | 19.5 | 41.9 | 25.7 | 32.9 | 41.1 | 17.7 | 38.8 | 40.8 | 10.8 | 3.55 | 14.7 | 54.5 | 29.5 | growth at 10 µM [21]: 46.7%; GI50 [27]: 3570 nM; TGI [27]: > 1000 nM; CC50 ([27]; read-out: LD50 (the source's name)): > 1000 nM; growth at 10 µM [22]: 10.6%; growth at 10 µM [23]: 47.4%; growth at 10 µM [24]: 58.7%; growth at 10 µM [25]: 37.6%; growth at 10 µM [26]: 16.3%; inhibition of growth at 10 µM [28]: 48.2%; growth at 0.01 µM [29]: 100%
